For series [1], the target named is Cholesterol 24-hydroxylase (Homo sapiens, UniProt Q9Y6A2). The experiment in a line: Binding affinity to truncated d(2-50) 4His-tagged human CYP46A1 expressed in Escherichia coli DH5alpha as cholesterol-24 hydroxylation using cholesterol as substrate incubated for 30 mins in presence of NADPH cytochrome P450 oxidoreductase by gas chromatography-mass spectrometry.

Series [2] is described as follows: Drug uptake in iv dosed mouse kidney assessed as per gram of wet tissue measured after 5 to 60 mins. The series is classed as ADME, organism-based. The note with it: read-out: Drug uptake. A digest of the protocol: (§1)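 Ex vivo whole-body biodistribution in mice after intravenous radioligand injection. Tissues collected at 5, 15, 30 and 60 min; radioactivity expressed as %ID/g, mean ± SD, n = 4 per time point.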

Series [3] in a line: Drug uptake in iv dosed mouse pancreas assessed as per gram of wet tissue measured after 5 to 60 mins. Type of series: ADME, organism-based. To be noted: read-out: Drug uptake. A digest of the protocol: as §1
A short description of series [4]: Drug uptake in iv dosed mouse lung assessed as per gram of wet tissue measured after 5 to 60 mins. To be noted: read-out: Drug uptake. Type of series: ADME, organism-based. A digest of the protocol: as §1
Series [5] can be described thus: Lipophilicity, logD of compound in n-octanol and phosphate buffered saline by shake flask method. The series is classed as physicochemical. A digest of the protocol: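 Shake-flask partition of the 11C-labeled compound between n-octanol and phosphate buffered saline; logD calculated from the distribution of radioactivity between phases.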
A short description of series [6]: Drug uptake in iv dosed mouse small intestine assessed as per gram of wet tissue measured after 5 to 60 mins. To be noted: read-out: Drug uptake. Type of series: ADME, organism-based. A digest of the protocol:
as §1

Series [7] is described as follows: Drug uptake in CD1 mouse brain assessed as standard uptake value after 0.5 mins. The series is classed as ADME, tissue-based. The note with it: in vivo. A digest of the protocol:
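Dynamic PET acquisition in CD-1 mice over 60 min after radioligand injection; brain time–activity curves expressed as standard uptake value. Blocking arm pretreated with 2-phenylcyclopropan-1-amine (3 mg/kg); uptake compared by area under the curve.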

Series [8] can be described thus: Drug uptake in dosed iv mouse liver assessed as per gram of wet tissue measured after 5 to 60 mins. The series is classed as ADME, organism-based. To be noted: read-out: Drug uptake. A digest of the protocol: as §1
Series [9] can be described thus: Tmax in iv dosed mouse small intestine. The series is classed as ADME, organism-based. A digest of the protocol: as §1
A short description of series [10]: Drug uptake in iv dosed mouse brain after 5 to 60 mins. The series is classed as ADME, organism-based. The note with it: in vivo. A digest of the protocol: as §1
Series [11] in a line: Stability in saline containing 5% ethanol assessed as compound radiolysis after 90 mins post formulation. The note with it: buffer, 1.5 h. The series is classed as physicochemical. A digest of the protocol: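 Radiotracer formulated in saline containing 5% ethanol and held for 90 min after formulation, then checked for radiolysis.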

Sequence of Cholesterol 24-hydroxylase (Q9Y6A2 whole entry, the tested form may be a part): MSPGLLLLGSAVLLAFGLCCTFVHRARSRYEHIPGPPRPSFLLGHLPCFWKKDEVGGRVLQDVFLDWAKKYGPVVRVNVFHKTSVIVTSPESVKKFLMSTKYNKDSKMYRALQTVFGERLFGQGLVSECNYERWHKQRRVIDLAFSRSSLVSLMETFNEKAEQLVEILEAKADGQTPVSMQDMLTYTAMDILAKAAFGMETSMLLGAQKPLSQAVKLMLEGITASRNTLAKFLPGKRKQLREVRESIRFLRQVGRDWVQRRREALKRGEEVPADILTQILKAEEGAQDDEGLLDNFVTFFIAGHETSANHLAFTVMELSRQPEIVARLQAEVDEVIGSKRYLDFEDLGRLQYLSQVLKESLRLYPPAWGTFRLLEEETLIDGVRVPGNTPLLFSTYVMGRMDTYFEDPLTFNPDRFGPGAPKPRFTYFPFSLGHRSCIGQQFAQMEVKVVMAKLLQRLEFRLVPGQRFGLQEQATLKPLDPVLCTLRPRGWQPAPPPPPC

As usually defined, the Ki is the equilibrium dissociation constant of an inhibitor or competing ligand from its target. Consider `O=C(NCc1ccccc1)N1CCN(c2cncnc2-c2ccccc2)CC1`, for which, in series [1], the inhibitory constant (Ki) was determined as 7.3 µM.
In general, logD refers to the decadic logarithm of the distribution of all forms, ionised or not, between an organic phase and buffer at a given pH. A higher logD goes with a more lipophilic compound. For orientation: Tmax means the time from dosing to the highest level. On to `O=[11C](NCc1ccccc1)N1CCN(c2cncnc2-c2ccccc2)CC1`, for which the tissue uptake in series [2], in series [3], in [4], in [6] and in [8] was more than 10 %ID/g in each case. This molecule also registered a logD in [5] of 3.05. Also, the SUV in series [7] worked out at 0.42. Also, the time to peak (Tmax) in series [9] was 30 min. In [10], the Drug uptake entry is recorded as “Active”. Also, in series [11], the Stability result is on record as “Stable”.

These data come from ChEMBL document CHEMBL4627337, “Synthesis and pharmacokinetic study of a 11C-labeled cholesterol 24-hydroxylase inhibitor using 'in-loop' [11C]CO2 fixation method” (Bioorg Med Chem Lett, 2020).
